Data taken from ChEMBL document CHEMBL1124453, “18-cycloalkyl analogues of enisoprost” (1989).

Assays:
[1] = system: Rattus norvegicus; test: Activity for diarrheagenic effect in rats by intragastric administration and the value ranges between 37-77; type: functional; settings: po
Summary of the method: (§1)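 Adult male Charles River rats (210–230 g), individually housed, fasted 24 h with water ad libitum. Logarithmically graded prostaglandin doses given orally (intragastric), N = 6-12 per group. Diarrhea scored all-or-none over 8 h after dosing. Prostaglandin stock 1 mg/mL in absolute ethanol, diluted in phosphate buffer pH 7.4 to at most 20% ethanol.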

[2] = system: Canis familiaris; test: Activity for gastric antisecretory activity in dogs by intrapouch administration and the value ranges between 0.017-0.032; type: functional; settings: Canis lupus familiaris, Stomach
Summary of the method: (§2)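 Adult female beagles (6-11 kg) with innervated Pavlov pouches, fasted 24 h with water available. Prostaglandin in isosmotic phosphate buffer pH 7.4 (≤20% ethanol) or vehicle given into the pouch via Thomas cannula after a 30-min basal collection. Canned food fed 30 min later. Juice collected at 30-min intervals for 4 h; acid output = volume × acidity.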

[3] = system: Canis familiaris; test: Activity for gastric antisecretory activity in dogs by intrapouch administration and the value ranges between 0.06-0.12; type: functional; settings: Canis lupus familiaris, Stomach; summary of the method: as §2
[4] = system: Rattus norvegicus; test: Activity for diarrheagenic effect in rats by intragastric administration and the value ranges between 947-1848; type: functional; settings: po; summary of the method: as §1
[5] = system: Canis familiaris; test: Activity for gastric antisecretory activity in dogs by intrapouch administration and the value ranges between 0.083-0.094; type: functional; settings: Canis lupus familiaris, Stomach; summary of the method: as §2
[6] = system: Rattus norvegicus; test: Activity for diarrheagenic effect in rats by intragastric administration and the value ranges between 106-698; type: functional; settings: po; summary of the method: as §1
[7] = system: Canis familiaris; test: Activity for gastric antisecretory activity in dogs by intrapouch administration and the value ranges between 63.2-76.9; type: functional; settings: Canis lupus familiaris, Stomach; summary of the method: as §2
[8] = system: Rattus norvegicus; test: Activity for diarrheagenic effect in rats by intragastric administration; type: functional; settings: po; summary of the method: as §1
[9] = system: Canis familiaris; test: No inhibitory activity (3 ug/kg) for gastric antisecretory activity in dogs by intrapouch administration; type: functional, Canis lupus familiaris, Stomach
Summary of the method: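 Food-stimulated Pavlov-pouch beagles were dosed intrapouch, highest dose tested 3.0 µg/kg, in phosphate buffer pH 7.4 with at most 20% ethanol. Gastric juice was collected at 30-min intervals for 4 h after feeding. Percent reduction of total acid output (volume × acidity) from control was calculated.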

[10] = system: Canis familiaris; test: Activity for gastric antisecretory activity in dogs by intrapouch administration; type: functional; settings: Canis lupus familiaris, Stomach; summary of the method: as §2
[11] = system: Canis familiaris; test: Activity for gastric antisecretory activity in dogs by intrapouch administration and the value ranges between 0.069-0.096; type: functional; settings: Canis lupus familiaris, Stomach; summary of the method: as §2
[12] = system: Rattus norvegicus; test: Activity for diarrheagenic effect in rats by intragastric administration and the value ranges between 141-1134; type: functional; settings: po; summary of the method: as §1

## CCCCC(C)(O)C/C=C/[C@H]1[C@H](O)CC(=O)[C@@H]1CC/C=C\CCC(=O)OC (stereo partly drawn) [ENISOPROST]
[1]
  ED50: 49 µg/kg
[2]
  ED50: 0.023 µg/kg

## COC(=O)CC/C=C\CC[C@H]1C(=O)C[C@@H](O)[C@@H]1/C=C/CC(C)(O)CCC1CCCC1 (stereo partly drawn)
[3]
  ED50: 0.09 µg/kg
[4]
  ED50: 1310 µg/kg

## COC(=O)CC/C=C\CC[C@H]1C(=O)C[C@@H](O)[C@@H]1/C=C/CC(C)(O)CCC1CC1 (stereo partly drawn)
[5]
  ED50: 0.09 µg/kg
[6]
  ED50: 273 µg/kg

## COC(=O)CC/C=C\CC[C@H]1C(=O)C[C@@H](O)[C@@H]1/C=C/CC(C)(O)CCC1CCCCC1 (stereo partly drawn)
[7]
  ED50: 70 µg/kg
[8]
  ED50: > 3160 µg/kg

## COC(=O)CC/C=C\CC[C@H]1C(=O)C[C@@H](O)[C@@H]1/C=C/CC(C)(O)CCCCO (stereo partly drawn)
[9]
  Inhibition: 0%

## COC(=O)CC/C=C\CC[C@H]1C(=O)C[C@@H](O)[C@@H]1/C=C/CC(C)(O)CCC1CCCCCC1 (stereo partly drawn)
[10]
  ED50: ~95 µg/kg
[8]
  ED50: > 3160 µg/kg

## COC(=O)CC/C=C\CC[C@H]1C(=O)C[C@@H](O)[C@@H]1/C=C/CC(C)(O)CCC1CCC1 (stereo partly drawn)
[11]
  ED50: 0.09 µg/kg
[12]
  ED50: 316 µg/kg
